These results are taken from article PMC5568800 (Investigative ophthalmology & visual science, 2009).

SMILES strings stand for the structures. Like-named read-outs stand apart in the source and are kept apart here.

Assay [1] has as its target X2IRBP (second module of Xenopus IRBP), wild-type sequence. It is filed as binding. The note with it: read-out: Kd, Enhancement. The gist of the method: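 Purified X2IRBP (Xenopus IRBP 313–612; His-fusion, TEV-cleaved, Ni and anion-exchange purified; quantified by A280 and amino acid analysis) was titrated with all-trans or 11-cis retinol. 11-cis retinol was made by NaBH4 reduction of 11-cis retinal. For all-trans, nonspecific signal from titration into fluorescence-matched NAT was subtracted and three independent titrations were averaged. Kd came from a nonlinear least-squares single-site-class fit.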

For assay [2] the target is unchanged. Description: Titration monitoring quenching of tryptophan. It is filed as binding. The note with it: read-out: Kd, Quenching, excitation 280 nm, emission 340 nm. Put shortly:
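Purified X2IRBP (Xenopus IRBP 313–612, TEV-cleaved His-fusion, Ni plus Q Sepharose purified) was titrated with all-trans or 11-cis retinol (ethanol stocks). Protein fluorescence at 340 nm (excitation 280 nm) was normalized to maximal quenching. All-trans data were averaged over three independent titrations. Kd and N came from a nonlinear least-squares fit to a noninteracting single-site-class binding equation.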

Assay [3] deals with W450F X2IRBP. Description: Titration monitoring enhancement of retinol fluorescence, W450F mutant. It is filed as binding, Xenopus. The gist of the method:
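All-trans retinol titration of the E. coli-expressed, TEV-cleaved Xenopus X2IRBP mutant, read as retinol fluorescence enhancement (ex 330 nm, em 480 nm). Nonspecific signal was subtracted using a titration into fluorescence-matched NAT solution, and the inner filter effect was corrected graphically. Three independent titrations were averaged. Kd from a nonlinear least-squares fit assuming a single type of noninteracting site.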

The target in assay [4] is W587F X2IRBP. The experiment in a line: Titration monitoring enhancement of retinol fluorescence, W587F mutant. It is filed as binding, Xenopus. The note with it: read-out: Kd, Enhancement, 11-cis retinol, excitation 324 nm, emission 475 nm, Figure 7. The gist of the method: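 The W587F mutant was introduced into X2IRBP-pET30 by site-directed mutagenesis, sequence-verified, then expressed in E. coli BLR(DE3) (1 mM IPTG, 22°C, 18 h) and purified by Ni-affinity, TEV cleavage and Q Sepharose. 11-cis retinol, made by NaBH4 reduction of 11-cis retinal and HPLC-checked, was titrated in. Kd came from a nonlinear least-squares single-site-class fit.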

Assay [5] addresses W587F X2IRBP. The experiment in a line: Titration monitoring quenching of tryptophan fluorescence, W587F mutant. It is filed as binding, Xenopus.
Assay [6] deals with X2IRBP (second module of Xenopus IRBP), wild-type sequence. The experiment in a line: Energy transfer titration, X2IRBP of wild-type sequence. It is filed as binding. To be noted: read-out: Kd, Energy Transfer; all-trans retinol; excitation 280 nm, emission 480 nm; Figure 4. Put shortly: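 X2IRBP (Xenopus IRBP residues 313–612) was expressed in E. coli BLR(DE3) as a His-tag fusion, TEV-cleaved, and purified by Ni-affinity and Q Sepharose. Concentration was set by A280 and amino acid analysis. All-trans retinol from fresh ethanol stocks was titrated in. Three independent titrations were averaged. Kd and N came from a nonlinear least-squares fit assuming a single class of noninteracting sites.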

The test system of assay [7] is W450F X2IRBP. The experiment in a line: Titration monitoring quenching of tryptophan fluorescence, W450F mutant. The note with it: all-trans retinol, excitation 280 nm, emission 340 nm. It is filed as binding, Xenopus. Put shortly:
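Intrinsic tryptophan fluorescence quenching (ex 280 nm, em 340 nm) of tag-free recombinant Xenopus X2IRBP mutants during all-trans retinol titration. Signal normalized to the maximum quenching. Runs alternated between the W450F and W587F proteins, three titrations each, and were averaged. Binding parameters from a nonlinear least-squares fit to a single-class, noninteracting-site equation.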

For assay [8], the target named is W450F X2IRBP. The experiment in a line: Energy transfer titration, W450F mutant. To be noted: read-out: Kd, Energy Transfer, all-trans retinol, Figure 4. It is filed as binding, Xenopus. The gist of the method:
(§1)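 Tag-free Xenopus IRBP second module (residues 313–612; His-tag cut by TEV protease), expressed in E. coli BLR(DE3) at 22°C for 18 h and purified on nickel then Q Sepharose columns. Titrated with all-trans retinol (fresh ethanol stock) and read by energy transfer (ex 280 nm, em 480 nm). Runs alternated between the two mutants, three per mutant, then averaged. Kd and N from a nonlinear least-squares fit to a single-class, noninteracting-site equation.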

Assay [9] has as its target W587F X2IRBP. Description: Energy transfer titration, W587F mutant. To be noted: read-out: Kd, Energy Transfer, all-trans retinol, Figure 4. It is filed as binding, Xenopus. Put shortly: as §1
The next assay deals with X2IRBP. It is filed as binding, Xenopus. To be noted: oleic acid 0.67 to 2.66 μM; X2IRBP 1 μM; retinol fluorescence enhancement. Put shortly:
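X2IRBP (1 μM; recombinant Xenopus, tag removed by TEV) titrated with all-trans or 11-cis retinol in the presence of oleic acid at 0.67 to 2.66 μM. Binding followed by retinol fluorescence enhancement (ex 330 nm, em 480 nm).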

[10] abbreviates: 11-cis retinol, X2IRBP of wild-type sequence, Figure 6.

Consider `CC1=C(/C=C/C(C)=C/C=C\C(C)=C\CO)C(C)(C)CCC1` [11-cis retinol], for which the Kd in assay [1] (setting [10]) was determined as 77 ± 15 nM; in assay [2] (setting [10]), 42 ± 9 nM; at W450F X2IRBP [3] (read-out: Kd, Enhancement, 11-cis retinol, excitation 324 nm, emission 475 nm, Figure 7), 218 ± 62 nM; at W587F X2IRBP [4] it was 132 ± 56 nM; at W587F X2IRBP [5] (read-out: Kd, Quenching, 11-cis retinol, excitation 280 nm, emission 340 nm, Figure 7) it was 24 ± 10 nM.
`CC1=C(/C=C/C(C)=C/C=C/C(C)=C/CO)C(C)(C)CCC1` [all-trans retinol]: the Kd in assay [1] (all-trans retinol, excitation 330 nm, emission 480 nm, Figure 4) is 70 ± 20 nM; in [2] (all-trans retinol, Figure 4) it was 8 ± 3 nM; in assay [6], 33 ± 8 nM; on W450F X2IRBP [3] (read-out: Kd, Enhancement, all-trans retinol, titrations of Figure 4), 450 ± 110 nM; at W450F X2IRBP [8], 290 ± 80 nM; at W587F X2IRBP [5] (read-out: Kd, Quenching, all-trans retinol, titrations of Figure 4), 50 ± 10 nM. In addition, the Kd on W587F X2IRBP [9] was 100 ± 10 nM. In addition, the “Quenching of tryptophan fluorescence (result in words)” value in the assay with W450F X2IRBP [7] is on record as “No significant quenching”.
In the case of `CCCCCCCC/C=C\CCCCCCCC(=O)O` [oleic acid], the “Manner of inhibition of 11-cis and all-trans retinol binding to X2IRBP” value with X2IRBP is “noncompetitive”.
